The values that follow come from ChEMBL document CHEMBL4814057, “4-4-(Anilinomethyl)-3-[4-(trifluoromethyl)phenyl]-1H-pyrazol-1-ylbenzoic acid derivatives as potent anti-gram-positive bacterial agents” (Eur J Med Chem, 2021).

In brackets after ≈: the same amount, converted by molar mass. Activity calls are given as the source filed them. The rule behind the calls is not given here. Bounds are passed on as bounds.

In assay [1] the test system is Enterococcus faecium. The assay is described as follows: Antimicrobial activity against vancomycin-resistant Enterococcus faecium clinical isolate 1088051 by CLSI-based broth microdilution assay. It counts as functional.
The subject of assay [2] is Enterococcus faecium. Nature of the assay: Antimicrobial activity against vancomycin-resistant Enterococcus faecium clinical isolate 1091563 by CLSI-based broth microdilution assay. It counts as functional. (Dilution methods test growth across graded concentrations, often in twofold steps.)
Assay [3] concerns Enterococcus faecium. The assay is described as follows: Antimicrobial activity against vancomycin-resistant Enterococcus faecium clinical isolate 1091720 by CLSI-based broth microdilution assay. It counts as functional.
Assay [4] deals with Enterococcus faecium. The assay is described as follows: Antimicrobial activity against vancomycin-resistant Enterococcus faecium clinical isolate 1094112 by CLSI-based broth microdilution assay. It counts as functional.
Assay [5] deals with Enterococcus faecium. Nature of the assay: Antimicrobial activity against vancomycin-resistant Enterococcus faecium clinical isolate 1100440 by CLSI-based broth microdilution assay. It counts as functional.
Assay [6] concerns Enterococcus faecium. The assay is described as follows: Antimicrobial activity against vancomycin-resistant Enterococcus faecium clinical isolate 1088168 by CLSI-based broth microdilution assay. It counts as functional.
For assay [7], the system named is Staphylococcus aureus. Nature of the assay: Antimicrobial activity against methicillin-sensitive Staphylococcus aureus ATCC 29213 by CLSI-based broth microdilution assay. It counts as functional.
In assay [8] the test system is Staphylococcus aureus. The assay is described as follows: Antimicrobial activity against methicillin-sensitive Staphylococcus aureus clinical isolate 1088060 by CLSI-based broth microdilution assay. It counts as functional. Put shortly: (§1)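 Broth microdilution starting at 50 µg/ml with 2-fold serial dilutions; run in triplicate.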
Assay [9] concerns Staphylococcus aureus. Nature of the assay: Antimicrobial activity against methicillin-sensitive Staphylococcus aureus clinical isolate 1088105 by CLSI-based broth microdilution assay. It counts as functional.
Assay [10] deals with Staphylococcus aureus. Nature of the assay: Antimicrobial activity against methicillin-sensitive Staphylococcus aureus clinical isolate 1088626 by CLSI-based broth microdilution assay. It counts as functional.
For assay [11], the system named is Staphylococcus aureus. Nature of the assay: Inhibition of lipid synthesis in Staphylococcus aureus ATCC 29213 at 8 times MIC measured by liquid scintillation counter. It counts as functional. Put shortly: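 Early-exponential S. aureus ATCC 29213 in CAMHBII exposed to drug at 8x MIC in triplicate tubes. Lipids extracted with chloroform/water. Organic phase dried and counted by liquid scintillation.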

The test system of assay [12] is Staphylococcus aureus. The assay is described as follows: Inhibition of DNA synthesis in Staphylococcus aureus ATCC 29213 at 8 times MIC measured by liquid scintillation counter. It counts as functional. The method in brief: (§2)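 Early-exponential cells in CAMHB added to drug (40x stock) in triplicate, with a no-drug control. After 30 min pre-incubation at room temperature, [3H]thymidine 3.0 µCi/tube (DNA) or [3H]uridine 0.5 µCi/tube (RNA) added for 30 min at room temperature. Stopped with cold TCA, precipitate filtered and washed, then scintillation counted.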

Assay [13] concerns Staphylococcus aureus. Nature of the assay: Antibacterial activity against vancomycin-intermediate resistant Staphylococcus aureus ATCC 700699 assessed as bacterial growth between 7 passages measured 14 to 21 days by broth dilution method. It counts as functional, organism-based. The following applies: time 14-21 day.
The subject of assay [14] is Staphylococcus aureus. Nature of the assay: Antibacterial activity against vancomycin-intermediate susceptible Staphylococcus aureus ATCC 25923 assessed as bacterial growth inhibition between 7 passages by broth dilution method. It counts as functional, organism-based.
In assay [15] the test system is Enterococcus faecalis. The assay is described as follows: Antibacterial activity against vancomycin-intermediate Enterococcus faecalis ATCC 29212 assessed as bacterial growth inhibition by measuring fold increase in MIC after 7 passages by broth dilution method. It counts as functional, organism-based.
The test system of assay [16] is Staphylococcus aureus. Nature of the assay: Inhibition of RNA synthesis in Staphylococcus aureus ATCC 29213 at 8 times MIC measured by liquid scintillation counter. It counts as functional. The method in brief: as §2
The test system of assay [17] is Staphylococcus aureus. The assay is described as follows: Antibacterial activity against methicillin resistant Staphylococcus aureus ATCC 700699 persisters assessed as reduction in viability at 64 times MIC by colony counting method. It counts as functional, organism-based. The method in brief:
(§3)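 Stationary-phase S. aureus from overnight CAMHB culture (35 °C, 200 rpm), washed thrice in PBS, diluted to ~5 × 10^8 CFU/ml. Incubated with antibiotic at 35 °C, 200 rpm. Aliquots taken at set times, washed, serially diluted in PBS, drop-plated (6 × 6) on TSA with 5% sheep blood. Colonies counted after 18–20 h at 35 °C. Triplicates.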

Assay [18] deals with Staphylococcus aureus. Nature of the assay: Antimicrobial activity against methicillin-susceptible Staphylococcus aureus ATCC 25923 assessed as bacterial growth inhibitions by CLSI protocol based microdilution method. It counts as functional.
Assay [19] concerns Staphylococcus aureus. Nature of the assay: Antimicrobial activity against antibiotic-resistant Staphylococcus aureus BM-2312 assessed as bacterial growth inhibitions by CLSI protocol based microdilution method. It counts as functional.
In assay [20] the test system is Staphylococcus aureus. Nature of the assay: Antimicrobial activity against methicillin-resistant Staphylococcus aureus ATCC 700699 assessed as bacterial growth inhibitions by CLSI protocol based microdilution method. It counts as functional.
The subject of assay [21] is Bacillus subtilis. The assay is described as follows: Antimicrobial activity against Bacillus subtilis ATCC 6623 assessed as bacterial growth inhibitions by CLSI protocol based microdilution method. It counts as functional. Put shortly:
as §1

Assay [22] relates to Enterococcus faecium. The assay is described as follows: Antimicrobial activity against vancomycin-resistant Enterococcus faecium ATCC 700221 assessed as bacterial growth inhibitions by CLSI protocol based microdilution method. It counts as functional.
The subject of assay [23] is Staphylococcus aureus. The assay is described as follows: Antibiofilm activity against Staphylococcus aureus UAMS-1 assessed as destruction catheter-associated biofilm formation measured after 48 hrs (reference value: 1.53 x 10^8). It counts as functional. The method in brief: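 Plasma-coated catheters colonised for 24 h at 37 °C with gentle shaking, starting from ~1 × 10^7 CFU of MSSA UAMS-1 in biofilm medium (TSB plus glucose and NaCl). […] Medium renewed at 24 h. Catheters (n = 3) sonicated at 48 h and plated on TSA for CFU per catheter.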

Assay [24] relates to Staphylococcus aureus. The assay is described as follows: Antibacterial activity against methicillin resistant Staphylococcus aureus ATCC 700699 persisters assessed as reduction in viability at 16 times MIC by colony counting method. It counts as functional, organism-based. The method in brief:
as §3

Assay [25] concerns Enterococcus faecium. The assay is described as follows: Antimicrobial activity against vancomycin-resistant Enterococcus faecium clinical isolate 1088228 by CLSI-based broth microdilution assay. It counts as functional.
Assay [26] deals with Enterococcus faecium. Nature of the assay: Antimicrobial activity against vancomycin-resistant Enterococcus faecium clinical isolate 1088925 by CLSI-based broth microdilution assay. It counts as functional.
Assay [27] relates to Enterococcus faecium. The assay is described as follows: Antimicrobial activity against vancomycin-resistant Enterococcus faecium clinical isolate 1089544 by CLSI-based broth microdilution assay. It counts as functional.
Assay [28] concerns Enterococcus faecium. The assay is described as follows: Antimicrobial activity against vancomycin-resistant Enterococcus faecium clinical isolate 1091282 by CLSI-based broth microdilution assay. It counts as functional.
For assay [29], the system named is Staphylococcus aureus. Nature of the assay: Antimicrobial activity against methicillin-resistant Staphylococcus aureus clinical isolate 1088064 by CLSI-based broth microdilution assay. It counts as functional.
The subject of assay [30] is Staphylococcus aureus. Nature of the assay: Antimicrobial activity against methicillin-resistant Staphylococcus aureus clinical isolate 1088610 by CLSI-based broth microdilution assay. It counts as functional.
Assay [31] relates to Staphylococcus aureus. Nature of the assay: Antimicrobial activity against methicillin-resistant Staphylococcus aureus clinical isolate 1088888 by CLSI-based broth microdilution assay. It counts as functional.
Assay [32] has as its system Staphylococcus aureus. The assay is described as follows: Antimicrobial activity against methicillin-resistant Staphylococcus aureus clinical isolate 1089106 by CLSI-based broth microdilution assay. It counts as functional.
In assay [33] the test system is Staphylococcus aureus. Nature of the assay: Antimicrobial activity against Staphylococcus aureus ATCC 29213 assessed as inhibition of cell wall synthesis at 8 times MIC measured by liquid scintillation counter. It counts as functional. The method in brief:
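Early-exponential S. aureus ATCC 29213 resuspended in M9 minimal medium. Drug added at 8x MIC, pre-incubated 30 min at 37 °C. [14C]N-acetylglucosamine (0.4 µCi/reaction) added, 45 min at 37 °C. Stopped with 8% SDS, heated 95 °C for 30 min, spotted onto nitrocellulose filters, washed with 0.1% SDS. Counted by liquid scintillation. Triplicate.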

Assay [34] has as its system Staphylococcus aureus. The assay is described as follows: Antibacterial activity against vancomycin-intermediate susceptible Staphylococcus aureus ATCC 25923 assessed as bacterial growth inhibition by measuring fold increase in MIC between 8 passages by broth dilution method. It counts as functional.
The test system of assay [35] is Enterococcus faecalis. Nature of the assay: Antimicrobial activity against vancomycin-susceptible Enterococcus faecalis ATCC 29212 assessed as bacterial growth inhibitions by CLSI protocol based microdilution method.

The term MIC denotes the least concentration at which growth counts as inhibited. On to `C[C@@H](O)[C@H]1C(=O)N2C(C(=O)O)=C(S[C@@H]3CN[C@H](C(=O)N(C)C)C3)[C@H](C)[C@H]12` [MEROPENEM], for which the MIC was found to be 2 µg/mL (≈ 5.22 µM) in assay [1]; 2 µg/mL (≈ 5.22 µM) in [2]; 8 µg/mL (≈ 20.9 µM) in [3]; 8 µg/mL (≈ 20.9 µM) in assay [4]; 4 µg/mL (≈ 10.4 µM) in [5]; 4 µg/mL (≈ 10.4 µM) in [6]. Also, the MIC was 0.06 µg/mL (≈ 0.156 µM) in assay [7], 0.06 µg/mL (≈ 0.156 µM) in assay [8], 0.12 µg/mL (≈ 0.313 µM) in assay [9] and 0.06 µg/mL (≈ 0.156 µM) in [10].
Regarding `C/C=C/C/C=C/CCC(=O)[C@H]1O[C@H]1C(N)=O` [CERULENIN], in [11], the “inhibition (INH)” value is 71.9%.
In the case of `O=C(O)c1cn(C2CC2)c2cc(N3CCNCC3)c(F)cc2c1=O` [CIPROFLOXACIN], in [12], the “inhibition (INH)” value came to 86.2%. For the same compound, the outcome in [13], in [14] and in assay [15] was inactive.
`CO[C@H]1/C=C/O[C@@]2(C)Oc3c(C)c(O)c4c(O)c(c(/C=N/N5CCN(C)CC5)c(O)c4c3C2=O)NC(=O)/C(C)=C\C=C\[C@H](C)[C@H](O)[C@@H](C)[C@@H](O)[C@@H](C)[C@H](OC(C)=O)[C@@H]1C` [RIFAMPIN]: the “inhibition (INH)” value in assay [16] was determined as 76.3%.
With `CN[C@H](CC(C)C)C(=O)N[C@H]1C(=O)N[C@@H](CC(N)=O)C(=O)N[C@H]2C(=O)N[C@H]3C(=O)N[C@H](C(=O)N[C@H](C(=O)O)c4cc(O)cc(O)c4-c4cc3ccc4O)[C@H](O)c3ccc(c(Cl)c3)Oc3cc2cc(c3O[C@@H]2O[C@H](CO)[C@@H](O)[C@H](O)[C@H]2O[C@H]2C[C@](C)(N)[C@H](O)[C@H](C)O2)Oc2ccc(cc2Cl)[C@H]1O` [VANCOMYCIN], the result in assay [17], in assay [24] and in assay [34] was inactive. Also, the MIC is 0.78 µg/mL (≈ 0.538 µM) in assay [18]; 0.78 µg/mL (≈ 0.538 µM) in assay [19]; 3.12 µg/mL (≈ 2.15 µM) in assay [20]; 0.19 µg/mL (≈ 0.131 µM) in [21]; above 50 µg/mL in assay [22]; 64 µg/mL (≈ 44.2 µM) in [1]. For the same compound, the MIC was 64 µg/mL (≈ 44.2 µM) in [2]; 64 µg/mL (≈ 44.2 µM) in assay [3]; above 64 µg/mL in assay [4]; above 64 µg/mL in assay [5]; above 64 µg/mL in [6]; above 64 µg/mL in assay [25]. Further, the MIC is above 64 µg/mL in assay [26]; above 64 µg/mL in assay [27]; above 64 µg/mL in assay [28]; 0.25 µg/mL (≈ 0.173 µM) in assay [7]; 0.25 µg/mL (≈ 0.173 µM) in [9]; 0.25 µg/mL (≈ 0.173 µM) in [10]. The MIC in assay [29] is 64 µg/mL (≈ 44.2 µM); in assay [30], 64 µg/mL (≈ 44.2 µM); in assay [31], above 64 µg/mL; in assay [32], 64 µg/mL (≈ 44.2 µM); in assay [35], 3.12 µg/mL (≈ 2.15 µM). Also, the Activity in assay [23] was 1.16 10^7CFU. Also, the “inhibition (INH)” value in assay [33] stood at 87.3%.
